UHRF1 MBD2 ctr: blocks human UHRF1 binding to methylated DNA. Q96T88. UHRF1 binding to methylated oligo, TR-FRET. inhibition, % at 4.4 µM. 370,000 tested, 0.75% active; in the data active = inhibition above about 21%;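 note: UHRF1 SRA domain binding a hemimethylated CpG hairpin DNA probe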
Casp6 inh: blocks human caspase-6 cleavage activity; P55212; inhibition, % at 12.5 µM; AID 686996; purified caspase-6, Z-VEID-R110 cleavage fluorescence; 350,000 tested, 0.53% active;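 active = mean inhibition across replicates at least about 35%, with every replicate also reaching that limit, limit read from the data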
Target sequence (P55212 24-179 limits assumed): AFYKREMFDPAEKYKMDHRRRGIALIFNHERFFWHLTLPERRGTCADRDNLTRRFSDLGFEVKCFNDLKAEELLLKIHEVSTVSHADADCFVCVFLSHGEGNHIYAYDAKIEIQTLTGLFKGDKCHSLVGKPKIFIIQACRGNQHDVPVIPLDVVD
Target sequence (P55212 194-293 limits assumed): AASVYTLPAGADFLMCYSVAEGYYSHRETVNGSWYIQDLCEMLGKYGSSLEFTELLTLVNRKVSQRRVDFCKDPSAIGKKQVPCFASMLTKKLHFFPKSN
LEDGF integ inh: blocks HIV-1 LEDGF/p75-dependent DNA integration; 370,000 tested, 0.64% active; inhibition, % at 3.7 µM; TR-FRET IN-LEDGF/p75 DNA integration, Eu/Cy5;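 active = inhibition above the screen-wide mean plus 3 SD, cut at about 13% in these data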;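 note: signal is the Cy5 over europium emission ratio at 671 and 618 nm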
TDP2 inh: blocks human TDP2 phosphodiesterase activity; recombinant TDP2, T5PNP hydrolysis, p-nitrophenol absorbance 415 nm; inhibition, % at 12.8 µM; 370,000 tested, 0.34% active; AID 720702;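 active = inhibition above the mean of all tested compounds plus 3 SD, set per campaign, cut at about 25% in these data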
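Test system: human TDP2 enzyme; Input: 120 nM TDP2 per well; Buffer or medium: Mg2+-containing Tris-HCl buffer, pH 7.5; Reagent: 5 mM T5PNP; Dosing: 12.8 µM single point, 1% DMSO; Incubation: reaction 2 h, 37 °C; Detection: p-Nitrophenol epi absorbance; Read-out: % inhibition relative to enzyme-containing and enzyme-free wells; Replicates: single well per compound.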
NSD2 HMT inh: NSD2 (human) methyltransferase inhibition; 310,000 tested, 0.54% active; AID 743445; O96028; inhibition, % at 12.5 µM; NSD2 peptide methylation, AlphaScreen, 120 min; in the data active = inhibition above about 50%
MBD2 DNA inh: blocks human MBD2 binding to methylated DNA; Q9UBB5; TR-FRET, MBD2 binding to methylated oligonucleotide; inhibition, % at 4.4 µM; 370,000 tested, 0.31% active; in the data active = inhibition above about 13%
Numbers stand for hits; . = inactive; / = no result given. Rows were chosen to be rich in hits. Some 1.8% of all compounds tested hit in one or more screens of this group.

SMILES	UHRF1 MBD2 ctr	Casp6 inh	LEDGF integ inh	TDP2 inh	NSD2 HMT inh	MBD2 DNA inh
Cc1c(C(=O)Nc2ccc(S(=O)(=O)NCC3CCCO3)cc2)cccc1[N+](=O)[O-] (centres undefined)	21	.	.	.	.	.
CC(OC(=O)C1=NN(c2ccccc2)C(=O)CC1)C(=O)NC1CCCCC1C (centres undefined)	47.9	.	.	.	.	.
c1ccc(-c2cc(NCCN3CCCCC3)c3ccccc3n2)cc1	21	/	.	.	.	.
N#CC(C#N)=c1ccc2c(c1)N1C3=C(CCCC3)CC3CCCCC31N=2 (centres undefined)	.	/	.	.	55	.
CC(OC(=O)c1n[nH]c2ccccc12)C(=O)Nc1ccccc1[N+](=O)[O-] (centres undefined)	.	36	.	.	.	.
CCc1ccc2nc3nc(C)cc(C)c3c(N)c2c1	22	.	.	.	.	.
CCOc1ccccc1NC(=O)CCS(=O)(=O)c1ccc(Br)cc1	.	71	.	.	.	.
COC(=O)[C@@H]1[C@@H](CO)[C@@H]2Cn3c(ccc(C4=CCCCC4)c3=O)[C@@H]2N1Cc1ccc2c(c1)OCO2	/	.	/	/	/	/
CCCCC(=O)OCC(=O)C1(O)Cc2c(O)c3c(c(O)c2C(OC2CC(NC(=O)C(F)(F)F)C(O)C(C)O2)C1)C(=O)c1c(OC)cccc1C3=O (centres undefined)	.	.	.	.	.	.
O=S1(=O)C=CCN1Cc1cn(Cc2ccc(F)cc2)nn1	47	/	.	.	/	.
Cc1oc(-c2ccc(F)cc2)cc1-c1nn2c(-c3ccco3)nnc2s1	.	57	.	.	.	.
CC(OC(=O)c1cc(O)c2ccccc2c1O)C(=O)Nc1ccc(C(N)=O)cc1 (centres undefined)	.	83	14	47	/	.
CC(=O)N(C)C[C@H]1Oc2cc(-c3ccccc3C)ccc2S(=O)(=O)N([C@H](C)CO)C[C@@H]1C	/	.	/	/	/	/
COc1ccc(N2CC(C(=O)N/N=C/c3ccc(C)cc3)CC2=O)cc1 (centres undefined)	24	.	.	.	.	.
C[C@@H]1CN([C@H](C)CO)C(=O)c2cc(C#Cc3cccc(F)c3)cnc2O[C@H]1CN(C)C(=O)C1CCC1	/	.	/	/	/	/
Cc1ccc(NC(=O)Cn2cccc2)c(Br)c1	.	/	.	.	.	.
CCN(CC)c1ccc(C(=S)N2CCN(c3ccccc3)CC2)cc1	21	/	.	.	.	.
Cc1ccccc1N/C(SCc1ccc(Cl)cc1)=C(/C#N)C(=O)NCc1ccco1	21.6	/	.	.	.	.
O=C1Nc2ccc(Br)cc2C1=Nc1cccnc1	.	.	.	.	67	.
COc1ccc(CNC(=O)C[C@H]2C=C[C@@H](NC(=O)c3ccc4c(c3)OCO4)[C@@H](CO)O2)cc1	/	.	/	/	/	/
Cc1ccc(N=C2NC(=O)/C(=C\c3ccco3)S2)cc1	.	/	.	.	.	.
CCc1ccc(/C=C2\C(=N)N3N=C(CC(=O)N4CCCCC4)SC3=NC2=O)cc1	.	.	.	.	.	.
CC(NC(=S)Nc1ccc([N+](=O)[O-])cc1)c1ccncc1 (centres undefined)	46	.	.	.	.	.
Cc1ccc(S(=O)(=O)NC(C)C(c2cccs2)N2CCOCC2)cc1 (centres undefined)	38.9	.	.	.	/	.
CC(NS(=O)(=O)c1cn(C)c(=O)n(C)c1=O)c1ccccc1 (centres undefined)	24	.	.	.	.	.
SMILES	UHRF1 MBD2 ctr	Casp6 inh	LEDGF integ inh	TDP2 inh	NSD2 HMT inh	MBD2 DNA inh
Cc1cccc(N=C2C(=O)Nc3c(Cl)cccc32)c1	.	.	.	.	.	.
CN(C)c1ccc(NC(=O)c2cn(-c3ccccc3)nc2-c2cccs2)cc1	.	/	.	.	.	.
C[C@H](CO)N1C[C@H](C)[C@H](CN(C)Cc2ccc(C(F)(F)F)cc2)OCCCC[C@H](C)Oc2ccc(NS(=O)(=O)c3ccc(F)cc3)cc2C1=O	/	.	/	/	/	/
Cc1cc(C(=O)NNC(=O)/C=C/c2ccco2)c(C)o1	28.8	51.8	52.8	.	.	.
O=C(Nc1ccc(F)cc1)N1C[C@@H]2[C@H](c3ccccc31)[C@H](CO)N2Cc1cocn1	/	.	/	/	/	/
CC(=O)Nc1ccc(NC(=O)COC(=O)c2ccc([N+](=O)[O-])o2)cc1	.	54	.	.	.	.
COc1ccc(CCNC(=O)COC(=O)c2ccc([N+](=O)[O-])o2)cc1	.	59	.	.	.	.
COc1ccc(-n2c(NNC(C)=O)nc3sc4c(c3c2=O)CCCC4)cc1	.	68.5	.	.	.	.
N#C/C(=C/c1cccn1-c1cccc(C(=O)O)c1)c1ccc(F)cc1	.	70	.	.	.	.
Cc1cccc2nc(CSc3nnc(N)s3)cn12	.	.	.	.	.	.
Cc1ccc2c(C)c(C(=O)N(Cc3ccc(N(C)C)cc3)C3CCS(=O)(=O)C3)oc2c1 (centres undefined)	.	.	.	.	/	.
Cc1cc(NS(=O)(=O)c2ccc(NC(=O)NC(C)(C(F)(F)F)C(F)(F)F)cc2)no1	21	/	.	.	.	.
Cc1ccc2nc3c(c(C(=O)O)c2c1)CCC3	21.4	.	.	.	.	.
O=C(c1cccnc1)N1C[C@H]2[C@@H](c3ccccc31)[C@H](CO)N2Cc1ccc2c(c1)OCO2	/	.	/	/	/	/
COCCNc1nc(-c2ccc(OC)cc2)c(-c2ccc(OC)cc2)s1	.	92	.	.	.	.
O=C(O)c1cccc(N2C(=O)c3cc([N+](=O)[O-])cc4cc([N+](=O)[O-])cc(c34)C2=O)c1	.	45	.	.	.	.
O=C1c2cccc3cccc(c23)C(=O)C1(O)O	.	.	.	.	.	.
CCOC(=O)CN1C(=O)S/C(=C\c2ccc(-c3ccc(C(=O)O)c(Cl)c3)o2)C1=O	.	49	.	.	.	.
O=c1cc(-c2ccc(O)cc2)oc2cc(O)cc(O)c12	.	.	.	.	/	.
Cc1cccc(-c2nnc(SCC(=O)c3ccc(F)cc3)n2C)c1	.	/	.	.	.	.
O=C(CCS(=O)(=O)c1ccc(Br)cc1)Nc1cc(F)ccc1F	.	59	.	.	.	.
CCc1ccc2[nH]c3nc(N/N=C/c4cccc(O)c4)nnc3c2c1	43.2	.	.	.	.	.
COc1cc(/C=C2\C(=N)N3N=C(C)SC3=NC2=O)cc(OC)c1OCCOc1ccccc1C	.	.	.	.	.	.
CO[C@@H]1CN(C)C(=O)c2cc(NS(C)(=O)=O)ccc2OC[C@H](C)N(C(=O)C2CCC2)C[C@@H]1C	/	.	/	/	/	/
Cc1ccc(Cc2c(-c3ccc(C)cc3)nc3ccc(Cl)cn23)cc1	.	.	.	.	/	.
COCC(=O)N(C)C[C@H]1Oc2cc(-c3ccncc3)ccc2S(=O)(=O)N([C@@H](C)CO)C[C@H]1C	/	.	/	/	/	/

Screening data (PubChem BioAssay)
